No end group written: not given here.
Legend:
[1] = tested on: neg-HEK cells; assay: Flow cytometry binding of VHH–biotin–PTH conjugates to neg-HEK cells; conditions: for EC50: read-out: Binding EC50, Neg-HEK, 1 h on ice, streptavidin–PE, flow cytometry (MFI), mean of three independent experiments
How it was run: (§1)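 Adherent cells were detached with trypsin, washed, resuspended in PBS, and stained for 1 h on ice with graded concentrations of biotin-labelled VHH–PTH1–11 conjugates. Cells were washed, stained with streptavidin–PE, and analysed by flow cytometry. Line 1 used PTHR1-6E-HEK cells (HEK293 expressing PTHR1 with the 6E tag in the extracellular domain); line 2 used parental HEK293 cells. Median fluorescence intensity was fitted to sigmoidal curves, with maximal staining expressed relative to the MHC-I conjugate; three independent experiments.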

[2] = tested on: PTHR1-6E-HEK cells; assay: Flow cytometry binding of VHH–biotin–PTH conjugates to PTHR1-6E-HEK cells; design: species or system human
How it was run: as §1

[3] = tested on: human PTHR1; assay: cAMP stimulation by PTH1–34 CLAMPs on receptor cells; format: cell-based; conditions: HEK293 cells (receptor cells) that express human PTHR1; Fig. 5 (legend: PTHR1-6E-HEK)
[4] = molecular target: T1, PTHR1-6E (Homo sapiens, UniProt Q03431, A83I/D81R/G76A/K80A/K82Q/P78E/R79L/S71Q/S73D/S75E/T74Q); assay: cAMP response; format: cell-based
T1 sequence (Q03431 23-593 S71Q/S73D/T74Q/S75E/G76A/P78E/R79L/K80A/D81R/K82Q/A83I limits assumed): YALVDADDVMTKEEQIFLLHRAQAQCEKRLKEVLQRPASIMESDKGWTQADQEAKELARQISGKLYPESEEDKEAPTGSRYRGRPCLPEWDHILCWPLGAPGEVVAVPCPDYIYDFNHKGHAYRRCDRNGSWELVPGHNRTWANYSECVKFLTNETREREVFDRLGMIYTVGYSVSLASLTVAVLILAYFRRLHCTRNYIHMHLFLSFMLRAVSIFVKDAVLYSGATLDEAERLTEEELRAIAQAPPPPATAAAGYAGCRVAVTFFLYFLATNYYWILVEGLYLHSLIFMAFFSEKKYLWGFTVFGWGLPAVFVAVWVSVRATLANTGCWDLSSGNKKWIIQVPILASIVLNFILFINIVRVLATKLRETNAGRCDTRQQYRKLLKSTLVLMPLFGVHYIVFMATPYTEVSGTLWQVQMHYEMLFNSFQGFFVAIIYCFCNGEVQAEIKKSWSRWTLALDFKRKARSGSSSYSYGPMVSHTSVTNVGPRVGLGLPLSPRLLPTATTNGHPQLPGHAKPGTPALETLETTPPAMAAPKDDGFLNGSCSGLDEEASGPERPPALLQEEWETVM
How it was run: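 HEK293 cells stably expressing PTHR1 carrying the 6E tag plus a cAMP-responsive luciferase (Glosensor) were treated with graded concentrations of VHH–PTH1–11 conjugates. cAMP was read as luminescence. EC50 came from a sigmoidal dose–response fit with variable slope, using replicate wells per experiment and three independent experiments.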

Row | Compound | EC50 [1] [nM] | cAMP stimulation compared with PTH1–34 (in words) [3] | further results
1 | VHHa5b1–PTH1–11: conjugate of VHHα5β1 (targets integrin α5β1), biotin and PTH1–11 (SVSEIQLMHNL; also: conjugated to anti-integrin α5β1 VHH and biotin; UniProt P01270 32-42, looked up, fragment) | 3 |  | 
2 | VHH6E–PTH1–11: conjugate of VHH6E (binds UBC6E epitope tag), biotin and PTH1–11 (SVSEIQLMHNL; also: conjugated to VHH6E nanobody and biotin; UniProt P01270 32-42, looked up, fragment) |  |  | maximal staining (in words) ([1]; HEK-neg cells): a The maximal staining for VHH6E–PTH1–11 on HEK-neg cells was very weak, so binding EC50 values were not determined (ND).; staining signal compared with VHHMHC-I (in words) [2]: stronger signal than staining with VHHMHC-I
3 | VHHMHC-II–PTH1–34: CLAMP of PTH1–34 conjugated to VHH that targets murine MHC-II (SVSEIQLMHNLGKHLNSMERVEWLRKKLQDVHNF; Parathyroid hormone conjugated to anti-MHC-II VHH; UniProt P01270 32-65, looked up, fragment) |  | performed similarly to PTH1–34 itself | 
4 | VHHGFP–PTH1–34: CLAMP of PTH1–34 conjugated to VHH that targets GFP (SVSEIQLMHNLGKHLNSMERVEWLRKKLQDVHNF; also: conjugated to anti-GFP VHH (with biotin); UniProt P01270 32-65, looked up, fragment) |  | performed similarly to PTH1–34 itself | 
5 | CC[C@H](C)[C@H](NC(=O)[C@H](CCC(=O)O)NC(=O)[C@H](CO)NC(=O)[C@@H](NC(=O)[C@@H](N)CO)C(C)C)C(=O)N[C@@H](CCC(N)=O)C(=O)N[C@@H](CC(C)C)C(=O)N[C@@H](CCSC)C(=O)N[C@@H](Cc1c[nH]cn1)C(=O)N[C@@H](CC(N)=O)C(=O)N[C@@H](CC(C)C)C(=O)NCC(=O)N[C@@H](CCCCN)C(=O)N[C@@H](Cc1c[nH]cn1)C(=O)N[C@@H](CC(C)C)C(=O)N[C@@H](CC(N)=O)C(=O)N[C@@H](CO)C(=O)N[C@@H](CCSC)C(=O)N[C@@H](CCC(=O)O)C(=O)N[C@@H](CCCNC(=N)N)C(=O)N[C@H](C(=O)N[C@@H](CCC(=O)O)C(=O)N[C@@H](Cc1c[nH]c2ccccc12)C(=O)N[C@@H](CC(C)C)C(=O)N[C@@H](CCCNC(=N)N)C(=O)N[C@@H](CCCCN)C(=O)N[C@@H](CCCCN)C(=O)N[C@@H](CC(C)C)C(=O)N[C@@H](CCC(N)=O)C(=O)N[C@@H](CC(=O)O)C(=O)N[C@H](C(=O)N[C@@H](Cc1c[nH]cn1)C(=O)N[C@@H](CC(N)=O)C(=O)N[C@@H](Cc1ccccc1)C(=O)N[C@@H](CS)C(N)=O)C(C)C)C(C)C [PTH1–34, reference compound] |  |  | EC50 [4]: 0.18 nM
6 | VHHMHC-I–PTH1–11: conjugate of VHHMHC-I (targets human β2-microglobulin, previously Nb30), biotin and PTH1–11 (SVSEIQLMHNL; also: conjugated to anti-β2-microglobulin VHH and biotin; UniProt P01270 32-42, looked up, fragment) | 4.3 |  | stimulation of cAMP responses (in words) ([4]; PTHR1-6E-HEK cells, Fig. 2e and Table 1): essentially inactive in stimulating cAMP responses
